# Key:
# [1] = Binding affinity to Hsp90 in pig spleen extract by Bradford protein assay; format: tissue-based, Sus scrofa
# [2] = tested on: SK-BR-3; test: Inhibition of Her2 degradation in human SKBR3 cells by ELISA; format: functional, cell-based
# How it was run: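 Cellular ELISA in SKBR3 cells treated 24 h with compound, then methanol-fixed; Her2 detected with mouse anti-Her2 primary and peroxidase-conjugated anti-mouse secondary antibody; IC50 determined.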
# [3] = tested on: A-375; test: Inhibition of cell proliferation in human A375 cells; format: functional, cell-based
# How it was run: (§1)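 Cells seeded in 96-well plates; compound added 24 h later, then growth continued for a further 72 or 144 h depending on the line's growth rate before proliferation was measured.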
# [4] = tested on: HT-29; test: Inhibition of cell proliferation in human HT29 cells; format: functional, cell-based; how it was run: as §1
# [5] = tested on: LNCaP; test: Inhibition of cell proliferation in human LNCAP cells; format: functional, cell-based; how it was run: as §1
# [6] = tested on: MCF7; test: Inhibition of cell proliferation in human MCF7 cells; format: functional, cell-based; how it was run: as §1
# [7] = tested on: MDA-MB-231; test: Inhibition of cell proliferation in human MDA-MB-231 cells; format: functional, cell-based; how it was run: as §1
# [8] = tested on: NCI-H460; test: Inhibition of cell proliferation in human NCI-H460 cells; format: functional, cell-based; how it was run: as §1
# [9] = tested on: PC-3; test: Inhibition of cell proliferation in human PC3 cells; format: functional, cell-based; how it was run: as §1
# [10] = tested on: SK-MEL-5; test: Inhibition of cell proliferation in human SKMEL5 cells; format: functional, cell-based; how it was run: as §1
# [11] = tested on: SW-620; test: Inhibition of cell proliferation in human SW620 cells; format: functional, cell-based; how it was run: as §1
# [12] = tested on: A-375; test: Induction of Hsp70 in human A375 cells; format: functional, cell-based
# How it was run: (§2)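 High content imaging: A375 cells treated 24 h with compound, fixed in 4% PBS-buffered formalin, probed with anti-Hsp70 or anti-phospho-S6 primary antibodies, then TRITC- or FITC-conjugated secondaries, and imaged.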
# [13] = Inhibition of pErk in AU565 cells; format: cell-based
# [14] = Inhibition of pS6 in A375 cells; format: cell-based; conditions: A-375; how it was run: as §2
# [15] = tested on: SK-BR-3; test: Inhibition of Her2 degradation in human SKBR3 cells
Kd [1],IC50 [2],Structure (SMILES),also measured
2.9 µM,> 10 µM,NC(=O)c1ccc(-n2c3c(c4ccccc42)C(=O)CCC3)cc1N,–
0.35 µM,0.61 µM,CC1(C)CC(=O)c2c(n(-c3ccc(C(N)=O)c(NC4CC4)c3)c3ccccc23)C1,–
> 10 µM,> 10 µM,COc1ccc(CNc2cc(-n3c4c(c5ccccc53)C(=O)CCC4)ccc2C(N)=O)cc1,–
0.27 µM,1.6 µM,NC(=O)c1ccc(-n2c3c(c4cc(F)ccc42)C(=O)CCC3)cc1NN1CCOCC1,–
1.8 µM,> 50 µM,NC(=O)c1ccc(-n2c3c(c4ccccc42)C(=O)CCC3)cc1,–
1.1 µM,2.8 µM,NC(=O)c1ccc(-n2c3c(c4cc(F)ccc42)C(=O)CCC3)cc1NCCCN1CCOCC1,–
0.75 µM,> 50 µM,CC1(C)CC(=O)c2c(n(-c3ccc(C(N)=O)cc3)c3ccccc23)C1,–
> 10 µM,–,CC1(C)CC(=O)c2c(n(-c3ccc(C(N)=O)c(Nc4ccccc4)c3)c3ccccc23)C1,–
1 µM,2.1 µM,NC(=O)c1ccc(-n2c3c(c4ccccc42)C(=O)CCC3)cc1Nc1ccccc1,–
0.25 µM,5.4 µM,C=CCNc1cc(-n2c3c(c4cc(F)ccc42)C(=O)CCC3)ccc1C(N)=O,–
0.78 µM,4.1 µM,COCCNc1cc(-n2c3c(c4cc(F)ccc42)C(=O)CCC3)ccc1C(N)=O,–
> 10 µM,> 10 µM,NC(=O)c1ccc(-n2c3c(c4ccccc42)C(=O)CCC3)cc1NCc1ccccc1,–
> 10 µM,> 50 µM,COc1cc(-n2c3c(c4ccccc42)C(=O)CCC3)ccc1C(N)=O,–
–,7 µM,CC1CC(=O)c2c(n(-c3ccc(C(N)=O)c(NC4CC4)c3)c3ccccc23)C1 (centres undefined),–

# More lines, now with the values behind:
Structure (SMILES),Kd [1],IC50 [2],also measured
CCCNc1cc(-n2c3c(c4ccccc42)C(=O)CCC3)ccc1C(N)=O,0.35 µM,5.3 µM,–
N#Cc1cc(-n2c3c(c4ccccc42)C(=O)CCC3)ccc1C(N)=O,> 10 µM,> 50 µM,–
NC(=O)c1ccc(-n2c3c(c4ccccc42)C(=O)CCC3)cc1NCCN1CCCC1,1.9 µM,31 µM,–
NC(=O)c1ccc(-n2c3c(c4cc(F)ccc42)C(=O)CCC3)cc1NC1CC1,0.25 µM,1.3 µM,–
NC(=O)c1ccc(-n2c3c(c4ccccc42)C(=O)CCC3)cc1NCC1CC1,0.27 µM,1.3 µM,–
NC(=O)c1ccc(-n2c3c(c4ccccc42)C(=O)CCC3)cc1NCc1ccncc1,0.82 µM,5 µM,–
NC(=O)c1ccc(-n2c3c(c4ccccc42)C(=O)CCC3)cc1NC1CCOCC1,0.41 µM,0.56 µM,IC50 [3]: 0.4 µM; IC50 [4]: 0.37 µM; IC50 [5]: 0.7 µM; IC50 [6]: 0.29 µM; IC50 [7]: 0.96 µM; IC50 [8]: 0.9 µM; IC50 [9]: 0.82 µM; IC50 [10]: 0.34 µM; IC50 [11]: 0.26 µM; IC50 [12]: 0.23 µM; IC50 [13]: 0.59 µM; IC50 [14]: 0.07 µM; IC50 [15]: 0.56 µM
NC(=O)c1ccc(-n2c3c(c4cc(F)ccc42)C(=O)CCC3)cc1NCc1cccnc1,1.1 µM,6.5 µM,–
CC1CC(=O)c2c(n(-c3ccc(C(N)=O)c(NCC4CC4)c3)c3ccccc23)C1 (centres undefined),2.9 µM,6.9 µM,–
NC(=O)c1ccc(-n2c3c(c4ccccc42)C(=O)CCC3)cc1Br,> 10 µM,> 10 µM,–
NC(=O)c1ccc(-n2c3c(c4ccccc42)C(=O)CCC3)cc1NC1CCC(O)CC1 (centres undefined),0.9 µM,1.2 µM,–
CN(C)CCNc1cc(-n2c3c(c4cc(F)ccc42)C(=O)CCC3)ccc1C(N)=O,1.2 µM,34 µM,–
CC1CC(=O)c2c(n(-c3ccc(C(N)=O)c(Br)c3)c3ccccc23)C1 (centres undefined),> 10 µM,–,–
COCCNc1cc(-n2c3c(c4ccccc42)C(=O)CCC3)ccc1C(N)=O,–,8.9 µM,–
NC(=O)c1ccc(-n2c3c(c4ccccc42)C(=O)CCC3)cc1NC1CCC1,0.31 µM,6.8 µM,–
NC(=O)c1ccc(-n2c3c(c4ccccc42)C(=O)CCC3)cc1NC1CC1,0.35 µM,5.4 µM,–

# — ChEMBL document CHEMBL1145589, “Discovery of benzamide tetrahydro-4H-carbazol-4-ones as novel small molecule inhibitors of Hsp90” (Bioorg Med Chem Lett, 2008)
